Laboratory results published in ChEMBL document CHEMBL4422612, “Small Molecule Inhibitor that Stabilizes the Autoinhibited Conformation of the Oncogenic Tyrosine Phosphatase SHP2” (J Med Chem, 2019).
Positions count from the first letter of the chain named. Active and inactive are the calls of the source. The calls are words filed in the database; no cut-off is given here.

Experiments:
[1] = system: T1, Tyrosine-protein phosphatase non-receptor type 11 (Mus musculus), P35235 [E76K]; assay: Inhibition of PTPN11 E76K mutant in mouse embryonic fibroblasts assessed as inhibition of cell growth at 6 uM after 24 to 72 hrs by cell proliferation-based assay
T1 sequence (whole entry): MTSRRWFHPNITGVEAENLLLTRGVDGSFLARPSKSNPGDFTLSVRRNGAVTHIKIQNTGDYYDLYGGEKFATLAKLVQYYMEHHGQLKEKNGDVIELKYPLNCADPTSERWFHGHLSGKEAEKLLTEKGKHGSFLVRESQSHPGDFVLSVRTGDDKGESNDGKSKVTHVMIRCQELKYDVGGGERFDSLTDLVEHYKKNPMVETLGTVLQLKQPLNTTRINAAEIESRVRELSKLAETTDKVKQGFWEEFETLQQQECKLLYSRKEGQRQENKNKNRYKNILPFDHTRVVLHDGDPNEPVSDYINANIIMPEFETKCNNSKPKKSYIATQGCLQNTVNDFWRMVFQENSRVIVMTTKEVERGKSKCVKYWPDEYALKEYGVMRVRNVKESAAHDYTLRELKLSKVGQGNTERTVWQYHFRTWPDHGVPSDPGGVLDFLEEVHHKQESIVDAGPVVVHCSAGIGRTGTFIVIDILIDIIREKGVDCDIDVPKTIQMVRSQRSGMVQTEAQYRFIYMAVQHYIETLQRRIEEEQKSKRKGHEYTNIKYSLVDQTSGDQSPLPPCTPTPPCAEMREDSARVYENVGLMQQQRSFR
Procedure, shortened: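 Ptpn11 E76K/+ and Ptpn11 +/+ MEFs treated with 6 µM compound; cell number read by One Solution proliferation assay. Triplicates from one of three experiments.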

[2] = system: T2, Tyrosine-protein phosphatase non-receptor type 11 (Homo sapiens), Q06124 [E76K]; assay: Inhibition of recombinant full length human GST-tagged SHP2 E76K mutant using phospho-peptide as substrate pre-incubated for 30 mins before substrate addition and measured after 30 mins
T2 sequence (whole entry): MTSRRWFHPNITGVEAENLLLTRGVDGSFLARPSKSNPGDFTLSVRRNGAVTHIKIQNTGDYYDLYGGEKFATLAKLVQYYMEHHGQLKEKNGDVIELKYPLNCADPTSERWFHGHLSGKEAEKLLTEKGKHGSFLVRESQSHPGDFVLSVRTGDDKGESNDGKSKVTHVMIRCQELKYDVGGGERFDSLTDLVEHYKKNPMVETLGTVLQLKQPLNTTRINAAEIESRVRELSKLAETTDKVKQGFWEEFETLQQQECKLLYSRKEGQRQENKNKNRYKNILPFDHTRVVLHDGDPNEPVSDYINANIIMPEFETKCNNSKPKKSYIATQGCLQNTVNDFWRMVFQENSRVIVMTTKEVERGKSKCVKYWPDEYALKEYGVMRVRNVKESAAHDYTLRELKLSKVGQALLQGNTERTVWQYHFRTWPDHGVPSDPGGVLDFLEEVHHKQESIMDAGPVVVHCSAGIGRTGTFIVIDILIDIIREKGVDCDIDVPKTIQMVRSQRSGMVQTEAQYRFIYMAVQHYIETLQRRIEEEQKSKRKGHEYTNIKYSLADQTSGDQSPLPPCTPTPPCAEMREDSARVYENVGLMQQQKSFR

[3] = target: T3, Tyrosine-protein phosphatase non-receptor type 11 (Homo sapiens) (UniProt Q06124); assay: Binding affinity to His-tagged SHP2 (unknown origin) assessed as melting temperature at 10 uM measured every 50 secs by thermal shift assay (reference value: 43.5 +/- 0.95 degC)
T3 sequence (whole entry): T1 sequence (whole entry) with K76E, V450M, V550A, R590K

NCI-H661 = assay: Induction of cell cycle arrest in human NCI-H661 cells at 10 to 20 uM after 24 hrs by propidium iodide-staining based FACS analysis; assay type: functional
Procedure, shortened: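 H661 cells treated with 0, 10 or 20 µM for 24 h; cell cycle profile by propidium iodide staining and FACS. Profiles are representative of three independent experiments.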

[4] = target: T3, Tyrosine-protein phosphatase non-receptor type 11 (Homo sapiens); assay: Stable inhibition of human wild-type full length SHP2 at 5 to 20 uM using H-Glu-Phe-pTyr-Ala-Glu-Val-Gly-Arg-Ser-ProPro-Asp-Pro-Ala-Lys as substrate followed by 3 times wash out with phosphate buffer by phosphatase assay
[5] = system: T2, Tyrosine-protein phosphatase non-receptor type 11 (Homo sapiens), Q06124 [E76K]; assay: Inhibition of Ptpn11 E76K mutant in bone marrow cells isolated from JMML patient assessed as inhibition of GM-CSF-induced colony forming units at 1.25 to 5 uM after 14 days by inverted microscopy; assay type: cell-based
Procedure, shortened: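 JMML patient splenocytes, marrow or blood cells (PTPN11 E76K/+), 5×10⁴ cells/mL, with healthy apheresis controls. Plated in 0.9% methylcellulose IMDM with 30% FBS, glutamine, β-mercaptoethanol and GM-CSF 1.0 ng/mL, plus compound or DMSO. Myeloid colonies counted at 14 days, 37 °C, 5% CO2, normalized to DMSO.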

CCOc1cc(O)c(C(=O)/C=C/c2ccc(Cl)cc2Cl)cc1CN1CCC=C(n2c(=O)[nH]c3ccccc32)C1
growth inhibition (GI) [1]: Active
inhibition [2]: Dose-dependent effect
Tm [3]: 47.2 °C
Activity (NCI-H661): Active
inhibition [4]: Active
inhibition [5]: Active
